Experimental findings from ChEMBL document CHEMBL4732250, “Investigations on substituted (2-aminothiazol-5-yl)(imidazo[1,2-a]pyridin-3-yl)methanones for the treatment of Alzheimer's disease” (Bioorg Med Chem, 2021) are described below.

Data set [1] has as its system Rattus norvegicus. Put plainly: Antiinflammatory activity in Sprague-Dawley rat chronic model of formalin-induced paw edema assessed as inhibition of rat paw edema at 50 mg/kg, po pre treated for 1 hr followed by formalin-stimulation and measured after 4 days by plethysmometeric method relative to control. It is filed as functional. The following applies: 96 h, time 4 day. A digest of the protocol:
(§1)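 Chronic paw edema. Oral pre-dose in 0.2% agar; after 1 h, 0.1 mL 2% formalin in saline injected into the left hind sub-plantar paw, repeated on 5 consecutive days. Paw volume by plethysmometer. % inhibition of edema size relative to disease control, days 1–5. n = 6, mean ± SEM, one-way ANOVA with Tukey's test.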

Data set [2] deals with Rattus norvegicus. Put plainly: Antiinflammatory activity in Sprague-Dawley rat acute model of carrageenan-induced paw edema assessed as inhibition of rat paw edema at 50 mg/kg, po pre treated for 1 hr followed by carrageenan-stimulation and measured after 3 hrs by plethysmometeric method relative to control. It is filed as functional. The following applies: time 4 hrs. In outline:
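SD rats of either sex, 150–200 g, n = 6, dosed orally in 0.2% agar suspension. After 1 h, 0.1 mL 1% carrageenan in saline injected into the left hind sub-plantar paw. Paw volume measured by mercury plethysmometer before and 3 h after injection. % edema inhibition calculated. Mean ± SEM.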
A general note: The carrageenan paw model is a standard test of acute inflammation.

The subject of data set [3] is Rattus norvegicus. Nature of the data set: Antiinflammatory activity in Sprague-Dawley rat chronic model of formalin-induced paw edema assessed as inhibition of rat paw edema at 50 mg/kg, po pre treated for 1 hr followed by formalin-stimulation and measured after 1 day by plethysmometeric method relative to control. It is filed as functional. The following applies: 24 h. In outline:
as §1

Data set [4] deals with Rattus norvegicus. Put plainly: Antiinflammatory activity in Sprague-Dawley rat chronic model of formalin-induced paw edema assessed as inhibition of rat paw edema at 50 mg/kg, po pre treated for 1 hr followed by formalin-stimulation and measured after 5 day by plethysmometeric method relative to control. It is filed as functional. The following applies: 120 h. In outline: as §1

The subject of data set [5] is Rattus norvegicus. Nature of the data set: Antiinflammatory activity in Sprague-Dawley rat chronic model of formalin-induced paw edema assessed as inhibition of rat paw edema at 50 mg/kg, po pre treated for 1 hr followed by formalin-stimulation and measured after 3 days by plethysmometeric method relative to control. It is filed as functional. The following applies: 72 h, time 3 day. A digest of the protocol:
as §1

Data set [6] deals with Rattus norvegicus. Put plainly: Antiinflammatory activity in Sprague-Dawley rat chronic model of formalin-induced paw edema assessed as inhibition of rat paw edema at 50 mg/kg, po pre treated for 1 hr followed by formalin-stimulation and measured after 2 days by plethysmometeric method relative to control. It is filed as functional. The following applies: 48 h, time 2 day. A digest of the protocol: as §1

The subject of data set [7] is Rattus norvegicus. Put plainly: Antiinflammatory activity in Sprague-Dawley rat chronic model of formalin-induced paw edema assessed as inhibition of rat paw edema at 40 mg/kg, po pre treated for 1 hr followed by formalin-stimulation and measured after 3 days by plethysmometeric method relative to control. It is filed as functional. The following applies: 72 h, time 3 day. In outline: as §1

For data set [8], the system named is Rattus norvegicus. Put plainly: Antiinflammatory activity in Sprague-Dawley rat chronic model of formalin-induced paw edema assessed as inhibition of rat paw edema at 40 mg/kg, po pre treated for 1 hr followed by formalin-stimulation and measured after 1 day by plethysmometeric method relative to control. The following applies: 24 h. It is filed as functional. In outline:
as §1

The test system of data set [9] is Rattus norvegicus. Put plainly: Antiinflammatory activity in Sprague-Dawley rat chronic model of formalin-induced paw edema assessed as inhibition of rat paw edema at 40 mg/kg, po pre treated for 1 hr followed by formalin-stimulation and measured after 2 days by plethysmometeric method relative to control. It is filed as functional. The following applies: 48 h, time 2 day. In outline: as §1

Data set [10] deals with Rattus norvegicus. Nature of the data set: Antiinflammatory activity in Sprague-Dawley rat chronic model of formalin-induced paw edema assessed as inhibition of rat paw edema at 40 mg/kg, po pre treated for 1 hr followed by formalin-stimulation and measured after 5 days by plethysmometeric method relative to control. It is filed as functional. The following applies: 120 h, time 5 day. In outline: as §1

Data set [11] has as its system Rattus norvegicus. Put plainly: Antiinflammatory activity in Sprague-Dawley rat chronic model of formalin-induced paw edema assessed as inhibition of rat paw edema at 40 mg/kg, po pre treated for 1 hr followed by formalin-stimulation and measured after 4 days by plethysmometeric method relative to control. It is filed as functional. The following applies: 96 h, time 4 day. In outline: as §1

Data set [12] concerns Rattus norvegicus. Nature of the data set: Antiinflammatory activity in Sprague-Dawley rat chronic model of formalin-induced paw edema assessed as inhibition of rat paw edema at 50 mg/kg, po pre treated for 1 hr followed by formalin-stimulation and measured after 5 days by plethysmometeric method relative to control. It is filed as functional. The following applies: 120 h, time 5 day. A digest of the protocol: as §1

Data set [13] deals with Rattus norvegicus. Nature of the data set: Antiinflammatory activity in Sprague-Dawley rat acute model of carrageenan-induced paw edema assessed as inhibition of rat paw edema at 50 mg/kg, po pre treated for 1 hr followed by carrageenan-stimulation and measured after 3 hrs by plethysmometeric method relative to control.
A short description of data set [14]: Toxicity in AlCl3-induced Sprague-Dawley rat assessed as stomach lesion index at 5 mg/kg, po after 28 days by H and E staining based microscopic method. It is filed as organism-based. The following applies: in vivo, 672 h, time 28 day. A digest of the protocol:
(§2)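 Gastrointestinal damage in AlCl3-model rats, 28 days of oral dosing. Stomach and intestines were washed in cold PBS 0.01 M pH 7.4 and fixed 24 h in 10% neutral buffered formalin. After a 70% ethanol wash, haemorrhagic damage was measured by digital vernier caliper for the lesion index. HE-stained sections examined microscopically.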

Data set [15] concerns Rattus norvegicus. Nature of the data set: Antialzheimer activity against AlCl3-induced Sprague-Dawley rat assessed as reduction in hippocampal neuronal degeneration at 5 mg/kg, po after 28 days by H and E staining based microscopic method. It is filed as functional, organism-based. The following applies: time 28.0 day. In outline: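 Hippocampal neuronal degeneration. After 28 days of oral dosing in 0.2% agar with daily AlCl3 4.2 mg/kg i.p., brain sections were HE-stained and hippocampal regions examined at 100X.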

Data set [16] is described as follows: Toxicity in AlCl3-induced Sprague-Dawley rat assessed as reduction in total protein level at 5 mg/kg, po after 28 days by automated analyser. It is filed as organism-based. The following applies: in vivo, 672 h, time 28 day. In outline: (§3)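 Under isoflurane, retro-orbital blood was collected into non-heparinized tubes after the 28-day AlCl3 model with oral dosing. Serum % albumin and total protein were measured on an automated clinical chemistry analyser.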

The nature of data set [17]: Toxicity in AlCl3-induced Sprague-Dawley rat assessed as intestine lesion index at 5 mg/kg, po after 28 days by H and E staining based microscopic method. It is filed as organism-based. The following applies: in vivo, 672 h, time 28 day. A digest of the protocol: as §2
Data set [18] is described as follows: Toxicity in AlCl3-induced Sprague-Dawley rat assessed as reduction in HCT level at 5 mg/kg, po after 28 days by automated haematology analyser. The following applies: in vivo, 672 h, time 28 day. It is filed as organism-based. In outline:
(§4)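 On day 29 of the AlCl3 model (28 days of oral dosing), blood was drawn from the retro-orbital sinus under isoflurane into heparinized tubes. Haemoglobin and haematocrit were measured on a haematology analyser.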

Data set [19] is described as follows: Toxicity in AlCl3-induced Sprague-Dawley rat assessed as reduction in HGB level at 5 mg/kg, po after 28 days by automated haematology analyser. It is filed as organism-based. The following applies: in vivo, 672 h, time 28 day. In outline:
as §4

Data set [20] is described as follows: Toxicity in AlCl3-induced Sprague-Dawley rat assessed as reduction in serum albumin level at 5 mg/kg, po after 28 days by automated analyser. It is filed as organism-based. The following applies: in vivo, 672 h, time 28 day. In outline: as §3

Active and inactive are the calls of the source. The rule behind the calls is not given here.

A word on the inhibition in vivo: it is the percentage by which the read-out fell short of the control. In the case of `Cc1cccn2c(C(=O)c3sc(N)nc3N(C)C)cnc12`, the inhibition in vivo at 50 mg/kg amounted to 54% in the data set on Rattus norvegicus [1]; 81% in the data set with Rattus norvegicus [2]; 55% with Rattus norvegicus [3]; 54% in the data set with Rattus norvegicus [4]; 56% in the data set with Rattus norvegicus [5]; 56% in the data set on Rattus norvegicus [6].
As to `Cc1ccc(-c2cc(C(F)(F)F)nn2-c2ccc(S(N)(=O)=O)cc2)cc1` [CELECOXIB], the inhibition in vivo at 40 mg/kg is 70% with Rattus norvegicus [7]; 67% in the data set with Rattus norvegicus [8]; 74% with Rattus norvegicus [9]; 68% in the data set on Rattus norvegicus [10]; 70% with Rattus norvegicus [11].
Turning to `Cc1ccn2c(C(=O)c3sc(N)nc3C)cnc2c1`, the inhibition in vivo at 50 mg/kg in the data set with Rattus norvegicus [2] was determined as 66%.
Turning to `Cc1ccn2c(C(=O)c3cnc(N)s3)cnc2c1`, the inhibition in vivo at 50 mg/kg in the data set on Rattus norvegicus [1] worked out at 23%; in the data set on Rattus norvegicus [2] it was 77%; in the data set with Rattus norvegicus [3], 30%; with Rattus norvegicus [4], 18%; with Rattus norvegicus [5], 36%; in the data set with Rattus norvegicus [6] it was 24%.
`Cc1ccc2ncc(C(=O)c3cnc(N)s3)n2c1`: the inhibition in vivo at 50 mg/kg in the data set with Rattus norvegicus [2] amounted to 53%.
Take `Cc1ccc2ncc(C(=O)c3sc(N)nc3-c3ccccc3)n2c1`: in the data set on Rattus norvegicus [2], the inhibition in vivo at 50 mg/kg was found to be 77%.
With `Cc1ccn2c(C(=O)c3cnc4ccccn34)cnc2c1`, the results for the inhibition in vivo at 50 mg/kg with Rattus norvegicus [12] and in the data set on Rattus norvegicus [13] were 61% and 67%, respectively.
In the case of `Cc1cnc(NC(=O)C2=C(O)c3ccccc3S(=O)(=O)N2C)s1` [MELOXICAM], the Activity_index was 12.19 mm in data set [14] and 29.15 mm in data set [17]. Besides, the outcome in the data set with Rattus norvegicus [15] was Active. For the same compound, the Activity entry in [16] was “Toxic”; in [18] it was “Toxic”; in data set [19], “Toxic”; in data set [20], “Non-Toxic”.
As for `Nc1nc(-c2ccccc2)c(C(=O)c2cnc3ccccn23)s1`, the inhibition in vivo at 50 mg/kg in the data set on Rattus norvegicus [2] amounted to 40%.
